Screening results from PubChem BioAssay.
TRPC4 potent: TRPC4 (mouse) allosteric potentiation. Q9QUQ5. HEK293 TRPC4beta/mu-opioid, DAMGO EC20, Fluo-4 Ca2+ flux; stronger effect = higher value. B-score at 10 µM. actives 0.42% (n = 310,000). AID 2227;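 active = B-score of calcium response area above 5 SD of library B-scores, with initial fluorescence ratio within 5 SD of library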;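 also: B-score of integrated fluorescence ratio over time as area under calcium response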
TRPC6 inh: mouse TRPC6 channel inhibition; Q61143; actives 1.1% (n = 310,000); B-score at 10 µM; HEK293-TRPC6, membrane potential dye, ACh-evoked depolarization; stronger effect = lower value; AID 2553;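 active = B-score under library mean minus 3 SD, initial fluorescence not abnormally high, positive integrated signal ratio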;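 also: B-score derived from integrated fluorescence ratio over the kinetic read; more negative B-score means stronger inhibition of depolarization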
TRPC6 activator: activators of mouse TRPC6 channel; HEK293-TRPC6 membrane potential dye fluorescence; stronger effect = higher value; B-score at 10 µM; actives 0.13% (n = 310,000);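 active = B-score of the integrated fluorescence ratio above library mean plus 3 SD, and starting fluorescence ratio within library mean plus 5 SD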;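 also: higher score means more depolarization so channel activation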
TRPC4 act: activators of mouse TRPC4 channel; Q9QUQ5; HEK293 TRPC4beta/mu-opioid, Fluo4 calcium fluorescence; stronger effect = higher value; B-score at 10 µM; actives 0.49% (n = 310,000); AID 2237;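 active = B-score above 5 SD of library B-scores, and initial fluorescence ratio not above library mean plus 5 SD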;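 also: positive B-score marks a calcium rise read as TRPC4 activation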
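Assay system – TRPC4beta and mu-opioid receptor HEK293 stable cells · Measured by – Fluo4 fluorescence, kinetic · Schedule – dye loading 45 min room temperature, 110 s kinetic read · Read-out – B-scored integrated calcium fluorescence ratio · Controls – buffer and maximal DAMGO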
TRPC4 inh: blocks the mouse TRPC4 cation channel; actives 0.39% (n = 300,000); Q9QUQ5; HEK293 TRPC4beta/mu-opioid, DAMGO-evoked Fluo4 calcium flux; stronger effect = lower value; B-score at 10 µM;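 active = B-score over 3 SD under the library average, no early fluorescence shift, positive overall ratio signal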
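Assay system: HEK293 cells with stable TRPC4beta plus mu-opioid receptor expression; Probe or stimulus: DAMGO in two steps, submaximal then maximal; Dosing: single-point compound dosing; Measured by: Fluo4 calcium-dye fluorescence, kinetic read; Read-out basis: B score from integrated Fluo4 fluorescence ratio.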
Numbers without * were called inactive; i = inactive. Compounds with a hit are over-represented: about 2.3% of the library has one in this group of screens.

SMILES | TRPC4 potent | TRPC6 inh | TRPC6 activator | TRPC4 act | TRPC4 inh
CCC1(c2ccc(F)cc2)NC(=O)N(CC(=O)Nc2cccc(S(=O)(=O)N3CCCCC3)c2)C1=O (stereo not given) | 12* | i | i | i | i
CC(=O)c1c(O)c(C)c(O)c2c1OC1=CC(=O)C(C(C)=O)C(=O)[C@@]12C (stereo not given in full) | i | i | i | 90* | -6*
COC(=O)c1ccc(N2CCN(C)CC2)c(NC(=O)COc2cccc(C)c2)c1 | i | i | i | 63* | i
COc1cc(C(=O)NCCc2ccc(S(=O)(=O)N3CCCC3)cc2)cc(OC)c1OC | i | i | i | i | i
C/C(=N\N1CCN(C)CC1)c1ccc(OC(F)F)cc1 | i | i | i | i | i
O=C(COc1ccc(Cl)cc1)NCc1ccccc1 | i | i | i | i | i
S=C1NC(c2ccccc2)=NCN1c1ccc(Cl)cc1 | 10* | i | i | i | i
COC(=O)c1ccc(NC(=O)C2CCCN(S(C)(=O)=O)C2)cc1 (stereo not given) | i | i | i | i | i
C=CCNC(=S)NNC(=O)c1ccc(OCCC)cc1 | i | i | i | i | i
CCOC(=O)c1sc2nc(C)nc(NCc3ccc(F)cc3)c2c1C | i | i | i | i | i
CC(C)(C)Nc1nc(N2CCCC2)nc(N2CCCC2)n1 | i | i | i | i | i
O=C(Cn1cc([N+](=O)[O-])cn1)Nc1ccccn1 | i | i | i | i | i
CCN(CC)CCNC(=O)c1ccc(NC(=O)C2CCN(S(=O)(=O)c3ccc4c(c3)OCCO4)CC2)cc1 | i | i | i | i | i
CN(CCC#N)C(=O)c1cc2c(Cl)nc3ccccc3c2s1 | i | i | i | i | i
O=C(NCCc1ccccc1)c1cnc2ccccc2n1 | 16* | i | i | i | i
O=C(Cc1ccccc1F)NC1CCCN(Cc2ccc(Cl)cc2)C1 (stereo not given) | i | i | i | 44* | i
O=C(C[n+]1ccc(C(=O)NCc2ccccc2)cc1)c1ccc(OC(F)F)cc1 | 10* | i | i | i | i
CC1CC(C)CN(CCCNC(=O)c2ccc3c(c2)N(Cc2ccccc2)C(=O)c2ccccc2S3=O)C1 (stereo not given) | i | i | i | 85* | i
COc1ccc(C(=O)N/C(=C/c2ccccc2F)C(=O)NCCN2CCOCC2)cc1OC | i | i | i | i | i
CCCCN(C)CCNC(=O)CCn1nc(-c2ccc(Cl)cc2)ccc1=O | 11* | i | i | 64* | i
CCN(CC)C(=O)C1CCCN(Cc2cccc(Oc3ccccc3)c2)C1 (stereo not given) | i | i | i | i | -7*
CN1CCCC(OC(=O)c2ccc(C(C)(C)C)cc2)C1 (stereo not given) | i | i | i | i | i
CN1C(=O)C2(Nc3ccccc3-c3nc4ccccc4n32)c2ccccc21 (stereo not given) | i | i | i | i | -6*
CCOC(=O)CN1N=C(/C=C/c2ccc(C(C)C)cc2)CCC1=O | 11* | i | i | i | i
Cc1cc(N2CCC(C)CC2)nc(NCc2ccccc2)n1 | 16* | i | i | i | -6*
SMILES | TRPC4 potent | TRPC6 inh | TRPC6 activator | TRPC4 act | TRPC4 inh
CC1CCCCC1NC(=O)CCCn1c(=S)[nH]c2ccsc2c1=O (stereo not given) | i | i | i | i | i
CCn1c2ccc(F)cc2c2nnc(NN)nc21 | 18* | i | i | i | i
Cc1ccc(-n2cc(CNCCCn3ccnc3C)c(-c3ccc(F)cc3)n2)cc1 | i | i | i | i | i
Cc1ccc(-c2nn(-c3ccccc3)cc2CO)cc1 | i | i | i | i | i
CCSc1nc(-c2ccccc2)c(C#N)c(=O)[nH]1 | i | i | i | i | i
Cc1ccc(C)c(NC(=S)N(C)CCc2ccccn2)c1 | i | i | i | 74* | i
C[C@@H](C(=O)N1CCN(Cc2ccc3c(c2)OCO3)CC1)n1nnc2ccccc2c1=O | i | i | i | i | i
CCOC(=O)c1c(-c2ccccc2)csc1NC(=O)/C(C#N)=C/c1ccc(OC)c(OC)c1 | i | i | i | i | i
Cc1onc(-c2ccccc2Cl)c1C(=O)N1CCN(C)CC1 | i | i | i | i | i
CCCCc1nc2ccccc2c(NC(=O)CNC(C)(C)C)c1CCC | i | i | i | i | i
Clc1cc(/C=N\NC2=NCCN2)cc(Cl)n1 | 18* | i | i | i | i
CN(C)CCC1Sc2ccccc2Oc2ccccc21 (stereo not given) | i | i | i | i | -6*
O=C(N/N=C/c1ccsc1)c1ccc2ccccc2n1 | 17* | i | i | i | i
Cc1cccc(C)c1OCCNC(=O)CCC(=O)c1ccccc1 | i | i | i | i | i
CC(CNC(=O)c1ccc(C#N)cc1)NC(=O)c1ccc(C#N)cc1 (stereo not given) | i | i | i | i | i
Cc1c(/C=C/C(=O)c2ccc(C(C)C)cc2)cnn1C | i | i | i | i | i
Clc1ccc2c(c1)CCc1cccnc1C2=C1CCNCC1 | i | -6* | i | i | i
COc1ccc(OC)c(C(=O)Cn2c3[n+](c4ccc(C(F)(F)F)cc42)CCCCC3)c1 | i | i | i | i | i
COc1ccc(S(=O)(=O)N2CCN(C3CCCC(C)C3)CC2)cc1 (stereo not given) | i | i | i | i | i
CCOc1ccc(S(=O)(=O)N2CCCCC2)c(C)c1C | 14* | i | i | i | i
COc1ccc(C(CNC(=O)c2ccc3c(c2)OCCO3)N(C)C)cc1 (stereo not given) | i | i | i | 164* | i
Cc1cccc(C)c1OCc1cc(C(=O)NCc2cn(C)nc2C)no1 | i | i | i | i | i
O=C(Nc1ccc(Br)cc1Cl)c1ccc2c(=O)n3c(nc2c1)CCC3 | i | i | i | i | i
COc1ccccc1/C=C/CN1CCCC(CCC(=O)NCc2ccc(F)c(F)c2)C1 (stereo not given) | i | i | i | 118* | i
O=C(CC1C(=O)NCCN1Cc1cccc(Oc2ccccc2)c1)NCCc1cscn1 (stereo not given) | i | i | i | i | i
O=S(=O)(c1cccc2cccnc12)N1CCCCC1 | i | i | i | i | i
COc1ccc(C(CNC(=O)c2cccc(S(=O)(=O)NCc3ccccc3)c2)N(C)C)cc1 (stereo not given) | i | i | i | 159* | i
